# Reference: ChEMBL document CHEMBL4325893, “Synthesis and antibacterial profiles of targeted triclosan derivatives” (2019)
# Key:
# [1] = Antibacterial activity against Salmonella enterica subspecies enterica serotype Dublin OCC 627 after 18 hrs; format: functional, Salmonella enterica subsp. enterica serovar Dublin; details: OCC 627, 18 h
# Procedure, shortened: (§1)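 Broth microdilution in Nutrient Broth No. 2; stocks in ethanol diluted to 0.01–128 µg/ml (triclosan) or 0.25–256 µg/ml (glycosides). Overnight 37 °C NB2 cultures diluted 1 in 10^4 in saline and added to the dilutions. Incubation at 37 °C with agitation, OD read every 15 min; MIC is the lowest concentration preventing any OD rise after 18 h.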
# Staphylococcus aureus [2] = assay: Antibacterial activity against Staphylococcus aureus ATCC 25923 after 18 hrs; format: functional; details: ATCC 25923, 18 h; procedure, shortened: as §1
# Streptococcus pneumoniae [3] = assay: Antibacterial activity against Streptococcus pneumoniae 6305 after 18 hrs; format: functional; details: Streptococcus pneumoniae, 6305, 18 h
# Procedure, shortened: (§2)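 Broth microdilution in Nutrient Broth No. 2. Ethanol stocks were diluted in broth to 0.01–128 µg/ml for triclosan and 0.25–256 µg/ml for glycosides. Overnight 37°C NB2 cultures were diluted 1 in 10^4 in saline and added to the wells. Plates were incubated at 37°C with OD read every 15 min after agitation. MIC was the lowest concentration giving no OD increase at 18 h.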
# [4] = system: Staphylococcus epidermidis; assay: Antibacterial activity against Staphylococcus epidermidis ATCC 12228 after 18 hrs; format: functional; details: ATCC 12228, 18 h; procedure, shortened: as §1
# Streptococcus agalactiae = assay: Antibacterial activity against Streptococcus agalactiae OCC 182 after 18 hrs; format: functional; details: OCC 182, 18 h; procedure, shortened: as §2
# Staphylococcus aureus [5] = assay: Antibacterial activity against Staphylococcus aureus OCC 104 after 18 hrs; format: functional; details: OCC 104, 18 h; procedure, shortened: as §1
# Serratia marcescens = assay: Antibacterial activity against Serratia marcescens OCC 217 after 18 hrs; format: functional; details: OCC 217, 18 h; procedure, shortened: as §1
# Salmonella typhimurium = assay: Antibacterial activity against Salmonella enterica subspecies enterica serotype typhimurium ATCC 14028 after 18 hrs; format: functional, Salmonella enterica subsp. enterica serovar Typhimurium; details: ATCC 14028, 18 h; procedure, shortened: as §1
# [6] = Antibacterial activity against Salmonella enterica subspecies enterica serotype Infantis OCC 2133 after 18 hrs; format: functional, Salmonella enterica subsp. enterica serovar Infantis; details: OCC 2133, 18 h; procedure, shortened: as §1
# Staphylococcus aureus [7] = assay: Antibacterial activity against Staphylococcus aureus NCTC 13758 after 18 hrs; format: functional; details: NCTC 13758, 18 h; procedure, shortened: as §1
# Proteus mirabilis = assay: Antibacterial activity against Proteus mirabilis ATCC 12453 after 18 hrs; format: functional; details: ATCC 12453, 18 h; procedure, shortened: as §1
# [8] = Antibacterial activity against Enterobacter cloacae ATCC 13047 after 18 hrs; format: functional, Enterobacter cloacae subsp. cloacae; details: ATCC 13047, 18 h; procedure, shortened: as §1
# Bacillus subtilis = assay: Antibacterial activity against Bacillus subtilis NCTC 10073 after 18 hrs; format: functional; details: NCTC 10073, 18 h; procedure, shortened: as §1
# [9] = Antibacterial activity against Salmonella enterica subspecies enterica serotype Arizonae OCC 706 after 18 hrs; format: functional, Salmonella enterica subsp. enterica serovar Arizonae; details: OCC 706, 18 h; procedure, shortened: as §1
# Staphylococcus aureus [10] = assay: Antibacterial activity against Staphylococcus aureus ATCC 9144 after 18 hrs; format: functional; details: ATCC 9144, 18 h; procedure, shortened: as §1
# Proteus vulgaris = assay: Antibacterial activity against Proteus vulgaris OCC 195 after 18 hrs; format: functional; details: OCC 195, 18 h; procedure, shortened: as §1
# Staphylococcus aureus [11] = assay: Antibacterial activity against Staphylococcus aureus ATCC 6538 after 18 hrs; format: functional; details: ATCC 6538, 18 h; procedure, shortened: as §1
# [12] = system: Staphylococcus saprophyticus; assay: Antibacterial activity against Staphylococcus saprophyticus ATCC 15305 after 18 hrs; format: functional; details: ATCC 15305, 18 h; procedure, shortened: as §2
# [13] = Antibacterial activity against Salmonella enterica subspecies enterica serotype Virchow NCTC 5742 after 18 hrs; format: functional, Salmonella enterica subsp. enterica serovar Virchow; details: NCTC 5742, 18 h; procedure, shortened: as §1
# Escherichia coli [14] = assay: Antibacterial activity against Escherichia coli ATCC 10536 after 18 hrs; format: functional; details: ATCC 10536, 18 h; procedure, shortened: as §1
# Klebsiella aerogenes [15] = assay: Antibacterial activity against Klebsiella aerogenes NCTC 8167 after 18 hrs; format: functional; details: NCTC 8167, 18 h; procedure, shortened: as §1
# Klebsiella aerogenes [16] = assay: Antibacterial activity against Enterobacter aerogenes ATCC 13048 after 18 hrs; format: functional; details: ATCC 13048, 18 h; procedure, shortened: as §1
# Escherichia coli [17] = assay: Antibacterial activity against Escherichia coli ATCC 8739 after 18 hrs; format: functional; details: ATCC 8739, 18 h; procedure, shortened: as §1
# Escherichia coli [18] = assay: Antibacterial activity against Escherichia coli OCC 122 after 18 hrs; format: functional; details: OCC 122, 18 h; procedure, shortened: as §1
# Escherichia coli [19] = assay: Antibacterial activity against Escherichia coli NCTC 13216 after 18 hrs; format: functional; details: NCTC 13216, 18 h; procedure, shortened: as §1
# Bacillus cereus = assay: Antibacterial activity against Bacillus cereus ATCC 14579 after 18 hrs; format: functional; details: ATCC 14579, 18 h; procedure, shortened: as §1
# [20] = system: Staphylococcus haemolyticus; assay: Antibacterial activity against Staphylococcus haemolyticus OCC 2223 after 18 hrs; format: functional; details: OCC 2223, 18 h; procedure, shortened: as §2
# Klebsiella pneumoniae [21] = assay: Antibacterial activity against Klebsiella pneumoniae ATCC 13883 after 18 hrs; format: functional; details: ATCC 13883, 18 h; procedure, shortened: as §1
# Staphylococcus aureus [22] = assay: Antibacterial activity against Staphylococcus aureus OCC 106 after 18 hrs; format: functional; details: OCC 106, 18 h; procedure, shortened: as §1
# Aeromonas hydrophila = assay: Antibacterial activity against Aeromonas hydrophila OCC 778 after 18 hrs; format: functional; details: OCC 778, 18 h; procedure, shortened: as §1
# Escherichia coli [23] = assay: Antibacterial activity against Escherichia coli ATCC 25922 after 18 hrs; format: functional; details: ATCC 25922, 18 h; procedure, shortened: as §1
# Staphylococcus aureus [24] = assay: Antibacterial activity against Staphylococcus aureus ATCC 29213 after 18 hrs; format: functional; details: ATCC 29213, 18 h; procedure, shortened: as §1
# [25] = system: Staphylococcus epidermidis; assay: Antibacterial activity against Staphylococcus epidermidis 155 after 18 hrs; format: functional; details: Staphylococcus epidermidis, 155, 18 h; procedure, shortened: as §1
# [26] = system: Salmonella enterica subsp. enterica serovar Abony; assay: Antibacterial activity against Salmonella enterica subspecies enterica serotype Abony NCTC 6017 after 18 hrs; format: functional; details: NCTC 6017, 18 h; procedure, shortened: as §1
# Streptococcus pyogenes = assay: Antibacterial activity against Streptococcus pyogenes ATCC 19615 after 18 hrs; format: functional; details: ATCC 19615, 18 h; procedure, shortened: as §2
# Citrobacter freundii [27] = assay: Antibacterial activity against Citrobacter freundii 8090 after 18 hrs; format: functional; details: Citrobacter freundii, 8090, 18 h; procedure, shortened: as §1
# [28] = Antibacterial activity against Salmonella enterica subspecies enterica serotype Poona NCTC 4840 after 18 hrs; format: functional, Salmonella enterica subsp. enterica serovar Poona; details: NCTC 4840, 18 h; procedure, shortened: as §1
# Escherichia coli [29] = assay: Antibacterial activity against Escherichia coli 700728 after 18 hrs; format: functional; details: Escherichia coli, 700728, 18 h; procedure, shortened: as §1
# Escherichia coli [30] = assay: Antibacterial activity against Escherichia coli ATCC 11775 after 18 hrs; format: functional; procedure, shortened: as §1
# Escherichia hermannii = assay: Antibacterial activity against Escherichia hermannii 33650 after 18 hrs; format: functional; details: Atlantibacter hermannii, 33650, 18 h; procedure, shortened: as §1
# Cronobacter sakazakii = assay: Antibacterial activity against Cronobacter sakazakii 29544 after 18 hrs; format: functional; details: Cronobacter sakazakii, 29544, 18 h; procedure, shortened: as §1
# Streptococcus viridans = assay: Antibacterial activity against Streptococcus viridans OCC 234 after 18 hrs; format: functional; details: OCC 234, 18 h; procedure, shortened: as §2
# [31] = system: Staphylococcus epidermidis; assay: Antibacterial activity against Staphylococcus epidermidis ATCC 14990 after 18 hrs; format: functional; details: ATCC 14990, 18 h; procedure, shortened: as §1
# Hafnia alvei = assay: Antibacterial activity against Hafnia alvei 13337 after 18 hrs; format: functional; details: Hafnia alvei, 13337, 18 h; procedure, shortened: as §1
# [32] = Antibacterial activity against Salmonella enterica subspecies enterica serotype Pullorum OCC 273 after 18 hrs; format: functional, Salmonella enterica subsp. enterica serovar Pullorum; details: OCC 273, 18 h; procedure, shortened: as §1
# Enterococcus faecalis [33] = assay: Antibacterial activity against Enterococcus faecalis ATCC 29212 after 18 hrs; format: functional; details: ATCC 29212, 18 h; procedure, shortened: as §1
# Pseudomonas aeruginosa = assay: Antibacterial activity against Pseudomonas aeruginosa ATCC 27853 after 18 hrs; format: functional; details: ATCC 27853, 18 h; procedure, shortened: as §1
# Enterococcus faecium = assay: Antibacterial activity against Enterococcus faecium ATCC 19434 after 18 hrs; format: functional; details: ATCC 19434, 18 h; procedure, shortened: as §1
# Staphylococcus aureus [34] = assay: Antibacterial activity against Staphylococcus aureus ATCC 6538P after 18 hrs; format: functional; procedure, shortened: as §1
# [35] = Antibacterial activity against Salmonella enterica subspecies enterica serotype Indiana OCC 597 after 18 hrs; format: functional, Salmonella enterica subsp. enterica serovar Indiana; details: OCC 597, 18 h; procedure, shortened: as §1
# Enterococcus faecalis [36] = assay: Antibacterial activity against Enterococcus faecalis ATCC 33186 after 18 hrs; format: functional; details: ATCC 33186, 18 h; procedure, shortened: as §1
# Streptococcus pneumoniae [37] = assay: Antibacterial activity against Streptococcus pneumoniae ATCC 49619 after 18 hrs; format: functional; details: ATCC 49619, 18 h; procedure, shortened: as §2
# Escherichia coli [38] = assay: Antibacterial activity against Escherichia coli ATCC 35218 after 18 hrs; format: functional; details: ATCC 35218, 18 h; procedure, shortened: as §1
# Klebsiella pneumoniae [39] = assay: Antibacterial activity against Klebsiella pneumoniae ATCC 10031 after 18 hrs; format: functional; details: ATCC 10031, 18 h; procedure, shortened: as §1
# [40] = Antibacterial activity against Salmonella enterica subspecies enterica serotype Nottingham NCTC 7832 after 18 hrs; format: functional, Salmonella enterica subsp. enterica serovar Nottingham; details: NCTC 7832, 18 h; procedure, shortened: as §1
# Citrobacter freundii [41] = assay: Antibacterial activity against Citrobacter freundii OCC 851 after 18 hrs; format: functional; details: OCC 851, 18 h; procedure, shortened: as §1
# Salmonella enteritidis = assay: Antibacterial activity against Salmonella enterica subspecies enterica serotype Enteritidis 13076 after 18 hrs; format: functional, Salmonella enterica subsp. enterica serovar Enteritidis; details: Salmonella enterica, 13076, 18 h; procedure, shortened: as §1
structure (smiles),measurement,setting,value
Oc1cc(Cl)ccc1Oc1ccc(Cl)cc1Cl [TRICLOSAN],MIC,[1],0.5 to 1 µg/mL
same,MIC,Staphylococcus aureus [2],0.01 µg/mL
same,MIC,Streptococcus pneumoniae [3],1 µg/mL
same,MIC,[4],0.01 µg/mL
same,MIC,Streptococcus agalactiae,4 µg/mL
same,MIC,Staphylococcus aureus [5],0.01 µg/mL
same,MIC,Serratia marcescens,64 µg/mL
same,MIC,Salmonella typhimurium,0.5 to 1 µg/mL
same,MIC,[6],0.5 to 1 µg/mL
same,MIC,Staphylococcus aureus [7],0.01 µg/mL
same,MIC,Proteus mirabilis,0.5 µg/mL
same,MIC,[8],0.5 µg/mL
same,MIC,Bacillus subtilis,1 µg/mL
same,MIC,[9],0.5 to 1 µg/mL
same,MIC,Staphylococcus aureus [10],0.01 µg/mL
same,MIC,Proteus vulgaris,0.5 µg/mL
same,MIC,Staphylococcus aureus [11],0.01 µg/mL
same,MIC,[12],0.01 µg/mL
same,MIC,[13],0.5 to 1 µg/mL
same,MIC,Escherichia coli [14],0.1 to 0.5 µg/mL
same,MIC,Klebsiella aerogenes [15],0.5 µg/mL
same,MIC,Klebsiella aerogenes [16],0.5 µg/mL
same,MIC,Escherichia coli [17],0.1 to 0.5 µg/mL
same,MIC,Escherichia coli [18],0.1 to 0.5 µg/mL
same,MIC,Escherichia coli [19],0.1 to 0.5 µg/mL
same,MIC,Bacillus cereus,2 µg/mL
same,MIC,[20],0.01 µg/mL
same,MIC,Klebsiella pneumoniae [21],0.1 µg/mL
same,MIC,Staphylococcus aureus [22],0.01 µg/mL
same,MIC,Aeromonas hydrophila,8 µg/mL
same,MIC,Escherichia coli [23],0.1 to 0.5 µg/mL
same,MIC,Staphylococcus aureus [24],0.01 µg/mL
same,MIC,[25],0.01 µg/mL
same,MIC,[26],0.5 to 1 µg/mL
same,MIC,Streptococcus pyogenes,1 µg/mL
same,MIC,Citrobacter freundii [27],0.5 µg/mL
same,MIC,[28],0.5 to 1 µg/mL
same,MIC,Escherichia coli [29],0.1 to 0.5 µg/mL
same,MIC,Escherichia coli [30],0.1 to 0.5 µg/mL
same,MIC,Escherichia hermannii,0.5 µg/mL
same,MIC,Cronobacter sakazakii,0.5 µg/mL
same,MIC,Streptococcus viridans,4 µg/mL
same,MIC,[31],0.01 µg/mL
same,MIC,Hafnia alvei,0.1 µg/mL
same,MIC,[32],0.5 to 1 µg/mL
same,MIC,Enterococcus faecalis [33],8 µg/mL
same,MIC,Pseudomonas aeruginosa,32 µg/mL
same,MIC,Enterococcus faecium,4 µg/mL
same,MIC,Staphylococcus aureus [34],0.01 µg/mL
same,MIC,[35],0.5 to 1 µg/mL
same,MIC,Enterococcus faecalis [36],8 µg/mL
same,MIC,Streptococcus pneumoniae [37],1 µg/mL
same,MIC,Escherichia coli [38],0.1 to 0.5 µg/mL
same,MIC,Klebsiella pneumoniae [39],0.1 µg/mL
same,MIC,[40],0.5 to 1 µg/mL
same,MIC,Citrobacter freundii [41],0.5 µg/mL
same,MIC,Salmonella enteritidis,0.5 to 1 µg/mL
